Bounds are passed on as bounds.

For assay [1], the target named is T1, Dihydropteroate synthase (Escherichia coli K-12, UniProt P0AC13).
T1 sequence (P0AC13 whole entry): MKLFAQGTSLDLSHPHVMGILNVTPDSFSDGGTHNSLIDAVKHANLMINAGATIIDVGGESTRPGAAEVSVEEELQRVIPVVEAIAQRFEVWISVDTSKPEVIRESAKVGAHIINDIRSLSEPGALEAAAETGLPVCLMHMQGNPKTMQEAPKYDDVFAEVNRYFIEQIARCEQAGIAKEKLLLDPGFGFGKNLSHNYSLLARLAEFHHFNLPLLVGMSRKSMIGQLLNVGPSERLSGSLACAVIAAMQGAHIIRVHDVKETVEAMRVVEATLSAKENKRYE
The assay can be described thus: (§1) In vitro inhibition of dihydropteroate synthase from Escherichia coli. To be noted: read-out: I50. A digest of the protocol: (§2)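 Partially purified synthase from E. coli B. The assay used [14C]carboxy-p-aminobenzoic acid as substrate. Paper chromatography separated radiolabelled dihydropteroate from unreacted substrate. Results were given as the micromolar concentration giving 50% inhibition, or as percent inhibition at a stated concentration.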

Assay [2] addresses T2, Dihydropteroate synthase (Escherichia coli K-12) (UniProt P0AC13).
T2 sequence (whole entry): T1 sequence (P0AC13 whole entry)
The assay is described as §1. Also on record: concentration or dose not given beside the values. Conditions: concentration not given here. The method in brief: as §2

Assay [3] addresses T2, Dihydropteroate synthase (Escherichia coli K-12). The assay can be described thus: Kinetic constant for synthase inhibition. The method in brief: (§3)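 Kinetic runs varied either the pterin substrate or PABA across inhibitor levels. Velocity was nmol dihydropteroate formed in a 12-min incubation at 37 °C, plotted as double reciprocals. Data were computer-fitted to competitive or noncompetitive inhibition models and statistically tested for fit to each model.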

Assay [4] addresses T1, Dihydropteroate synthase. In words: Inhibitory activity against binding of para-aminobenzoic acid to synthase. To be noted: read-out: I50. A digest of the protocol: as §3
Assay [5] has as its target T2, Dihydropteroate synthase (Escherichia coli K-12). The assay can be described thus: In vitro percent inhibition of dihydropteroate synthase from Escherichia coli at 20 uM. A digest of the protocol:
as §2

Consider `Nc1nc(N)c(N=O)c(=O)[nH]1`, for which the IC50 on Dihydropteroate synthase [1] was 5.8 µM.
One may read the inhibition as the percentage by which the read-out fell short of the control. With `CNc1cc(O)nc(N)n1`, the IC50 on Dihydropteroate synthase [1] is above 110 µM. In assay [2], this compound gave an inhibition below 10%.
With `Nc1nc(O)c(N=O)c(NCCCOc2ccccc2)n1`, the IC50 on Dihydropteroate synthase [1] was 3.7 µM. In assay [3], this compound yielded a Kis of 0.69 µM.
On to `Nc1nc(O)c(N=O)c(NCCCCCCCc2ccccc2)n1`, for which the IC50 at Dihydropteroate synthase [1] and on Dihydropteroate synthase [4] was 1.4 µM in each case.
As for `CC(C)Nc1nc(N)nc(O)c1N=O`, at Dihydropteroate synthase [1], the IC50 worked out at 208 µM.
Take `Nc1nc(O)c(N=O)c(NCCCCc2ccccc2)n1`: the IC50 on Dihydropteroate synthase [1] is 2.5 µM.
In the case of `Nc1nc(O)c(N=O)c(Nc2ccccc2)n1`, the IC50 at Dihydropteroate synthase [1] was above 100 µM. In addition, the inhibition in assay [2] is below 10%.
`Cc1cc(NS(=O)(=O)c2ccc(N)cc2)no1` [SULFAMETHOXAZOLE]: the IC50 at Dihydropteroate synthase [1] was 4.7 µM.
Still for that read-out and setting: then `CCNc1nc(N)nc(O)c1N=O`, with 11 µM.
For `Nc1nc(O)c(C=O)c(NCCCCc2ccccc2)n1`, the IC50 on Dihydropteroate synthase [1] is above 100 µM. This compound registered an inhibition in assay [2] below 10%.
For the compound `CNc1nc(N)nc(O)c1N=O`, the IC50 at Dihydropteroate synthase [1] was 1.6 µM. In assay [3], this compound registered a Kis of 0.085 µM.
For the compound `Nc1nc(O)c(N=O)c(NCCCCCCc2ccccc2)n1`, on Dihydropteroate synthase [1], the IC50 turned out to be 9 µM.
In the case of `CNc1nc(N)nc(O)c1C=O`, the IC50 on Dihydropteroate synthase [1] was above 300 µM. For the same compound, the inhibition in assay [2] is below 10%.
For the compound `Nc1ccc(S(=O)(=O)Nc2nccs2)cc1` [SULFATHIAZOLE], the IC50 on Dihydropteroate synthase [1] amounted to 2.5 µM.
As to `Nc1nc(O)c(N=O)c(NCCCO)n1`, the IC50 on Dihydropteroate synthase [1] was found to be 35 µM.
Turning to `Nc1nccc(O)n1`, on Dihydropteroate synthase [1], the IC50 is above 500 µM. This compound registered an inhibition in assay [2] below 10%.
In the case of `Nc1nc(O)c([N+](=O)[O-])c(NCCCCc2ccccc2)n1`, the IC50 on Dihydropteroate synthase [1] worked out at 21 µM.
Same read-out and setting: then `N#Cc1c(O)nc(N)nc1NCCCCc1ccccc1`, with 290 µM.
Still for that read-out and setting: in the case of `Nc1nc(O)c(N=O)c(NCc2ccccc2)n1` it was 12.9 µM.
`Nc1nc(O)c(N=O)c(NCCCCCc2ccccc2)n1`: on Dihydropteroate synthase [1], the IC50 was 5.9 µM.
On the same count and under the same terms, then `Nc1nc(O)c(N=O)c(NCCCS(=O)(=O)c2ccccc2)n1`, with 18 µM.
Take `Nc1nc(O)c(N=O)c(NCCCc2ccccc2)n1`: the IC50 at Dihydropteroate synthase [1] is 7.8 µM.
For `CNc1nc(N)[nH]c(=O)c1[N+](=O)[O-]`, the IC50 at Dihydropteroate synthase [1] turned out to be 2.8 µM.
`CCN(CC)c1nc(N)nc(O)c1N=O`: the IC50 at Dihydropteroate synthase [1] amounted to 197 µM.
With `CSc1nc(N)nc(O)c1N=O`, the inhibition in assay [5] turned out to be 17%.
On to `Nc1nc(O)c(N=O)c(O)n1`, for which, on Dihydropteroate synthase [1], the IC50 was above 200 µM. The inhibition in assay [2] is below 10%.
With `Nc1nc(O)c(N=O)c(NCCc2ccccc2)n1`, the IC50 at Dihydropteroate synthase [1] was determined as 4.2 µM.

For the origin of these results see ChEMBL document CHEMBL1122871, “Monocyclic pteridine analogues. Inhibition of Escherichia coli dihydropteroate synthase by 6-amino-5-nitrosoisocytosines” (J Med Chem, 1985).
